# Active and inactive are the calls of the source. The rule behind the calls is not given here.
# How the values were obtained:
# [1] = molecular target: Histamine H2 receptor (Homo sapiens) (UniProt P25021); assay: Displacement of [3H]Tiotidine from H2 histamine receptor at 10 uM
# [2] = molecular target: T1, Acetylcholine receptor; alpha1/beta1/delta/gamma (Homo sapiens) (UniProt P02708+P07510+P11230+Q07001); assay: Agonist activity at human alpha1beta1gammadelta nAChR expressed in TE671/RD cells at 10 uM by 86Rb+ flux assay; format: functional, cell-based
# Procedure, shortened: (§1)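 Human clonal TE671/RD cells endogenously express muscle-type α1*-nAChRs (α1, β1, γ, δ). Cells were kept at low passage (1−26 from frozen stocks). Function was read as 86Rb+ efflux, with agonist and antagonist modes tested up to 10 μM.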
# [3] = molecular target: Neuronal acetylcholine receptor; alpha2/beta2 (Rattus norvegicus, UniProt P12389+P12390); assay: Displacement of [3H] epibatidine from rat alpha2beta2 nAChR by beta scintillation counting; format: protein-complex assay
# [4] = molecular target: Neuronal acetylcholine receptor; alpha3/beta2 (Rattus norvegicus, UniProt P04757+P12390); assay: Displacement of [3H] epibatidine from rat alpha3beta2 nAChR by beta scintillation counting; format: protein-complex assay
# [5] = molecular target: Delta-type opioid receptor (Homo sapiens) (UniProt P41143); assay: Displacement of [3H]DADLE from delta opioid receptor at 10 uM
# [6] = molecular target: T2, Muscarinic acetylcholine receptor M5 (Homo sapiens) (UniProt P08912); assay: Displacement of [3H]QNB from M5 receptor at 10 uM
# T2 sequence (whole entry): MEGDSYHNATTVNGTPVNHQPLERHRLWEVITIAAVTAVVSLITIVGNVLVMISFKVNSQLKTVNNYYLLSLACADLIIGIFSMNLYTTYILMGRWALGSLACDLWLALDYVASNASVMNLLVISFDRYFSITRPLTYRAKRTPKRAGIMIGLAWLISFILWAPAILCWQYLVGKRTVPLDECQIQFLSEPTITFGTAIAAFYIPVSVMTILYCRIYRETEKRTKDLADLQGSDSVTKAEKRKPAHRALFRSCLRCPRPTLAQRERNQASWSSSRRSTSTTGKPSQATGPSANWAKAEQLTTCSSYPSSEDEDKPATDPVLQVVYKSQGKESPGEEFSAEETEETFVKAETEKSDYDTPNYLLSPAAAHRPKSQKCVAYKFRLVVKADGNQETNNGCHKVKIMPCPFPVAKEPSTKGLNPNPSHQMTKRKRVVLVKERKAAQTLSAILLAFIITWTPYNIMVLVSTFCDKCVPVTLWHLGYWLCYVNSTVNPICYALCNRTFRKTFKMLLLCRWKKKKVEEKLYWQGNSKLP
# [7] = molecular target: T3, Alpha-1B adrenergic receptor (Homo sapiens) (UniProt P35368); assay: Displacement of [3H]Prazosin from alpha1B adrenergic receptor at 10 uM
# T3 sequence (whole entry): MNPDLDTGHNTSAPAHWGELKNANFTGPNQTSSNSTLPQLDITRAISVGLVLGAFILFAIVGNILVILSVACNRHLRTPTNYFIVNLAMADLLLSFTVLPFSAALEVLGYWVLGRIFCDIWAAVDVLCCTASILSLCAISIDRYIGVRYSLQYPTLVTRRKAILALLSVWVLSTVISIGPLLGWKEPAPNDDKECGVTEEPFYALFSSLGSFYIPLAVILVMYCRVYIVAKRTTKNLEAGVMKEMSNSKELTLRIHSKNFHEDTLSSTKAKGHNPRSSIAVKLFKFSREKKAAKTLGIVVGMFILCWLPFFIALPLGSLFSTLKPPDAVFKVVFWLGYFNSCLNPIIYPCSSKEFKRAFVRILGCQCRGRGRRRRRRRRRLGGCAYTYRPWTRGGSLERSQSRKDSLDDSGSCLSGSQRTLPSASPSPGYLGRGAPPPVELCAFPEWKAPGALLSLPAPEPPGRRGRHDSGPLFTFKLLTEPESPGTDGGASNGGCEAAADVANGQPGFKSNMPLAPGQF
# [8] = molecular target: 5-hydroxytryptamine receptor 1E (Homo sapiens) (UniProt P28566); assay: Displacement of [3H]5-HT from 5-HT1E at 10 uM
# [9] = molecular target: Sigma non-opioid intracellular receptor 1 (Homo sapiens) (UniProt Q99720); assay: Displacement of [3H]Pentazocine from sigma1 receptor at 10 uM
# [10] = molecular target: Kappa-type opioid receptor (Homo sapiens) (UniProt P41145); assay: Displacement of [3H]U69593 from kappa opioid receptor at 10 uM
# [11] = molecular target: T1, Acetylcholine receptor; alpha1/beta1/delta/gamma (Homo sapiens); assay: Antagonist activity at human alpha1beta1gammadelta nAChR expressed in TE671/RD cells at 10 uM by 86Rb+ flux assay; format: functional, cell-based; procedure, shortened: as §1
# [12] = molecular target: D(2) dopamine receptor (Homo sapiens) (UniProt P14416); assay: Displacement of [3H]N-methylspiperone from D2 at 10 uM
# [13] = molecular target: Beta-2 adrenergic receptor (Homo sapiens) (UniProt P07550); assay: Displacement of [125I]Iodopindolol from beta2 adrenergic receptor at 10 uM
# [14] = molecular target: Neuronal acetylcholine receptor; alpha4/beta2 (Rattus norvegicus, UniProt P09483+P12390); assay: Displacement of [3H] epibatidine from rat alpha4beta2 nAChR by beta scintillation counting; format: protein-complex assay
# [15] = Inhibition of CYP3A up to 10 uM; format: ADME
# Procedure, shortened: (§2)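 Percent inhibition of CYP isoforms (CYP1A, CYP2C9, CYP2C19, CYP2D6, CYP3A; CYP1A2 reported) with test compound at concentrations up to 10 μM.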
# [16] = molecular target: T4, Alpha-2A adrenergic receptor (Homo sapiens) (UniProt P08913); assay: Displacement of [3H]Clonidine from alpha2A adrenergic receptor at 10 uM
# T4 sequence (whole entry): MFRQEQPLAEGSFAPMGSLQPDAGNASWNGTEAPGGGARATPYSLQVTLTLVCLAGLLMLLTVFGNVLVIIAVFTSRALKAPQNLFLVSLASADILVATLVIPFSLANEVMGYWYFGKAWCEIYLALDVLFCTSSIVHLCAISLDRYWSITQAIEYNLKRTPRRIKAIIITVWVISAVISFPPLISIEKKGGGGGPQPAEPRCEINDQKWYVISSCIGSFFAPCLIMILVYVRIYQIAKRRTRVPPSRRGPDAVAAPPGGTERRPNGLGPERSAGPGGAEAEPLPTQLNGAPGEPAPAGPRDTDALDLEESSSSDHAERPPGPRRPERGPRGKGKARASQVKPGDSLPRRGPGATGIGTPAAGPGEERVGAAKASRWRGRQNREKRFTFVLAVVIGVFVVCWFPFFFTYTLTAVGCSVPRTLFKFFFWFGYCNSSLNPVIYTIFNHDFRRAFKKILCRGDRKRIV
# Cytochrome P450 2D6 = Cytochrome P450 2D6 (Homo sapiens, UniProt P10635); assay: Inhibition of CYP2D6 up to 10 uM; format: ADME; procedure, shortened: as §2
# [17] = molecular target: D(1B) dopamine receptor (Homo sapiens) (UniProt P21918); assay: Displacement of [3H][…] from D5 at 10 uM
# Sequence of D(1B) dopamine receptor (Homo sapiens) (P21918 whole entry): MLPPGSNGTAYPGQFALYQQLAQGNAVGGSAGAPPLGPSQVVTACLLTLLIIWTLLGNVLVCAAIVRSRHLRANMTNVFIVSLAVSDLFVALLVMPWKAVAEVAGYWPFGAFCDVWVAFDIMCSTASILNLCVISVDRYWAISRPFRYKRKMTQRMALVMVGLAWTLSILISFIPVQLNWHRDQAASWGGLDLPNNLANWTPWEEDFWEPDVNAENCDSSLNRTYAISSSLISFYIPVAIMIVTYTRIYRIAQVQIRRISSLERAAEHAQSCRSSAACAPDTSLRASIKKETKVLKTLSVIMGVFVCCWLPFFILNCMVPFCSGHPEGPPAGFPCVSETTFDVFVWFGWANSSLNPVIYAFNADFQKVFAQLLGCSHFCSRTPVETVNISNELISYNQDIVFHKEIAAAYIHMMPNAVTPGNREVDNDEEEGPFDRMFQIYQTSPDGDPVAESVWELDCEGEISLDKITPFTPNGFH
# Sequence of Beta-2 adrenergic receptor (Homo sapiens) (P07550 whole entry, looked up): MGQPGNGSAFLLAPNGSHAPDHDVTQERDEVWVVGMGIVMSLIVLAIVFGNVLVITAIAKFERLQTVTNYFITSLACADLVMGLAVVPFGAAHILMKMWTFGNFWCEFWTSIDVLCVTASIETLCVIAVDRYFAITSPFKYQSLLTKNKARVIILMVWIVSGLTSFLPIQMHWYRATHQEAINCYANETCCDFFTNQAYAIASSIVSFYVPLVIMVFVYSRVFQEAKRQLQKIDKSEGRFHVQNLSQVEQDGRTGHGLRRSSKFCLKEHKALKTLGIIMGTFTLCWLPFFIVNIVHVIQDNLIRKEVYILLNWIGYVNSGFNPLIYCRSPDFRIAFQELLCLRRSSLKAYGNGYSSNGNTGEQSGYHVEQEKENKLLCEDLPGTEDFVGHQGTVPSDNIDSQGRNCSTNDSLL
# Sequence of Histamine H2 receptor (Homo sapiens) (P25021 whole entry): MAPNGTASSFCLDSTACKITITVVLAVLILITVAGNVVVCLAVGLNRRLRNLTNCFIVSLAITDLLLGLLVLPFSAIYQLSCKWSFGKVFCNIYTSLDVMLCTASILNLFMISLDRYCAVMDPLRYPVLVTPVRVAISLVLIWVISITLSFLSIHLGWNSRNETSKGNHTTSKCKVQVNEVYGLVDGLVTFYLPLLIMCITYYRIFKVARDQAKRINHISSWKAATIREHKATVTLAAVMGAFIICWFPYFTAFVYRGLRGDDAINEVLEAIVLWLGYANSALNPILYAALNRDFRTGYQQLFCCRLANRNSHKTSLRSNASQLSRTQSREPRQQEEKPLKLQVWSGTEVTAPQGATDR
# Sequence of Kappa-type opioid receptor (Homo sapiens) (P41145 whole entry): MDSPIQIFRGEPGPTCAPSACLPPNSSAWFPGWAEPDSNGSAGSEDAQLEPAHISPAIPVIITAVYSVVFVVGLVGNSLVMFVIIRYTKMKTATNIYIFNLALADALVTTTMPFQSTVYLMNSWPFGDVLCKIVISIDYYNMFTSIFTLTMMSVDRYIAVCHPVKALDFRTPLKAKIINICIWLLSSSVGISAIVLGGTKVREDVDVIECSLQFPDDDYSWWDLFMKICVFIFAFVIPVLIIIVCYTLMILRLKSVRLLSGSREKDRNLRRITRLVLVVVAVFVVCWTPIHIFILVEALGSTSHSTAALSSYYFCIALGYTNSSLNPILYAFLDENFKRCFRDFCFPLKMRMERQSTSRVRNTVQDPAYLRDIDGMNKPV
# Sequence of 5-hydroxytryptamine receptor 1E (Homo sapiens) (P28566 whole entry): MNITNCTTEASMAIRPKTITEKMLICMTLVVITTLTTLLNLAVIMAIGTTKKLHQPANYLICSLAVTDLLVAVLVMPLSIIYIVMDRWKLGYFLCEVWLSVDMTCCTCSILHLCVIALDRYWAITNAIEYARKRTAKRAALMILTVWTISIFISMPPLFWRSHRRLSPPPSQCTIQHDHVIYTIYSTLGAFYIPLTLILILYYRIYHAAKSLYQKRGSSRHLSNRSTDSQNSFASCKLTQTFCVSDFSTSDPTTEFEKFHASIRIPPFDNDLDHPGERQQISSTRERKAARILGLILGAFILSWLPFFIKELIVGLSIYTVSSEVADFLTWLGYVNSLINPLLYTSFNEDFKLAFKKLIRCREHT
# Sequence of D(2) dopamine receptor (Homo sapiens) (P14416 whole entry): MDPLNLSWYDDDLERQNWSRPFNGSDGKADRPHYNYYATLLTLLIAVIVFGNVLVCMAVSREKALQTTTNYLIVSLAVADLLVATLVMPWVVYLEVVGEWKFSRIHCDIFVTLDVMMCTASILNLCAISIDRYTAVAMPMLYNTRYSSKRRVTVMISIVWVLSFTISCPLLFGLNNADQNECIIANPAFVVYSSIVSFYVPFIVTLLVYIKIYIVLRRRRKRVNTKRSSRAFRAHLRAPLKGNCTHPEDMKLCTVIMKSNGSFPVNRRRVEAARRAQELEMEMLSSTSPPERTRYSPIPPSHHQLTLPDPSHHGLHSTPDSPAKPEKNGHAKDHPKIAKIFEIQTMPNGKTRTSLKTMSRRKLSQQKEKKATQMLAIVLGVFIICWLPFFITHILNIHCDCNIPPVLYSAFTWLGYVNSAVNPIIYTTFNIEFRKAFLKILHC
# Sequence of Sigma non-opioid intracellular receptor 1 (Homo sapiens) (Q99720 whole entry): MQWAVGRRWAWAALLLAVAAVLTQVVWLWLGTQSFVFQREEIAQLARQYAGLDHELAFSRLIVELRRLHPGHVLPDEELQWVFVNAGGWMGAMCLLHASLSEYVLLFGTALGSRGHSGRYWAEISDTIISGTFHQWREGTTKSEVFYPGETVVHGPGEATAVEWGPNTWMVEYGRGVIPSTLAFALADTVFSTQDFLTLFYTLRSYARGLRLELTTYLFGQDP
# Sequence of Neuronal acetylcholine receptor; alpha4/beta2 (P09483 whole entry): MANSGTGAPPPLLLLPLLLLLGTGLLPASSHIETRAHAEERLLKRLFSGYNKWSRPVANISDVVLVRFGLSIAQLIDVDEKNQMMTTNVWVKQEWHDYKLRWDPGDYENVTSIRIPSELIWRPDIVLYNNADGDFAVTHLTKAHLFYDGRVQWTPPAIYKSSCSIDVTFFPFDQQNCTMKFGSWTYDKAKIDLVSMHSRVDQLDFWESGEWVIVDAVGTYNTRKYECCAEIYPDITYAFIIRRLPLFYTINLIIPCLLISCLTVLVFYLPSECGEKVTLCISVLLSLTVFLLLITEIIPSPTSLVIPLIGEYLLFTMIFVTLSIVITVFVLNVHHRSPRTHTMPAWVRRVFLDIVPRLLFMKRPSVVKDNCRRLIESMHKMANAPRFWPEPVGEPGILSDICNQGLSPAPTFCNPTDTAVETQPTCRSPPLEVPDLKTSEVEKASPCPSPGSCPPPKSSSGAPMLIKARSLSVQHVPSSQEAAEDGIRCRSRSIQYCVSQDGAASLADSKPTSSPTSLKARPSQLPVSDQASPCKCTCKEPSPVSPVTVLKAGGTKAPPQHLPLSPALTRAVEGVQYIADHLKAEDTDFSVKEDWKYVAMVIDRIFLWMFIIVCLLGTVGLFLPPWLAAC
# Sequence of Neuronal acetylcholine receptor; alpha4/beta2 (P12390 whole entry): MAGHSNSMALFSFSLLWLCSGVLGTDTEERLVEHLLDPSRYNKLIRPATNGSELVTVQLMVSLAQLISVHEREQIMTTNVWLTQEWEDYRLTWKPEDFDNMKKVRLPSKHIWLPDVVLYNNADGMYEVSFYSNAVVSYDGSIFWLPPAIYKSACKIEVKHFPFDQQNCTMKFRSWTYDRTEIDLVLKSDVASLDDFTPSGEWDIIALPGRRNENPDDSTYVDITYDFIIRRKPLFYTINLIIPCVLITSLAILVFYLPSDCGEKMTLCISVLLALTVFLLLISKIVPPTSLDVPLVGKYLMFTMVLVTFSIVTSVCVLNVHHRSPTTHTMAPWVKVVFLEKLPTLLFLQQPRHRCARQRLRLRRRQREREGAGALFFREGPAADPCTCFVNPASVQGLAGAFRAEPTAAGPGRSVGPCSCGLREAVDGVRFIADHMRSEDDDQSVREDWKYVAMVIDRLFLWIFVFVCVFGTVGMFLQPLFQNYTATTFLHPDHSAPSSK
# Sequence of Delta-type opioid receptor (Homo sapiens) (P41143 whole entry): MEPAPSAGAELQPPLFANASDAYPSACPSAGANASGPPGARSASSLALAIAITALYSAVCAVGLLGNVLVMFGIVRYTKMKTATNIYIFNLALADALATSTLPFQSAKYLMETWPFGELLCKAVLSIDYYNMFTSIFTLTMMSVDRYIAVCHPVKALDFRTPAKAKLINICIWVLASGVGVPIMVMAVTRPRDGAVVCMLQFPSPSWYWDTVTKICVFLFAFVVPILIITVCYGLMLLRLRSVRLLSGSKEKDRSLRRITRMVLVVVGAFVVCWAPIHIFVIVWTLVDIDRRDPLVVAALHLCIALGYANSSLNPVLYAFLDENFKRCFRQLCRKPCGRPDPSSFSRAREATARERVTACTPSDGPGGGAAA
# Sequence of Neuronal acetylcholine receptor; alpha2/beta2 (P12389 whole entry): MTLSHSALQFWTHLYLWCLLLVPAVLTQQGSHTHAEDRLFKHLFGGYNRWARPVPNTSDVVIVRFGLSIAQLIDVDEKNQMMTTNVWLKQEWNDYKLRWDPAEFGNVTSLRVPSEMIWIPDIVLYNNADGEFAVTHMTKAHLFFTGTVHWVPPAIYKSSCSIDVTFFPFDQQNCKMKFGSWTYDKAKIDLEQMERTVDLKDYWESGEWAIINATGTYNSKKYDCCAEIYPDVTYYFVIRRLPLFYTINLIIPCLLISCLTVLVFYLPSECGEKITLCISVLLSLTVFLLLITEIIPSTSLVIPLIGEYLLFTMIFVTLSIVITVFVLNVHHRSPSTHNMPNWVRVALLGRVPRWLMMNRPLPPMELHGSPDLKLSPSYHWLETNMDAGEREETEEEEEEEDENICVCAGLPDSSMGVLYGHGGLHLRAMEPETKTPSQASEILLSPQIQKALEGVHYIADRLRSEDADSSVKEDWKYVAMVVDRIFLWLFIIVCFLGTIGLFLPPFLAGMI
# Sequence of Neuronal acetylcholine receptor; alpha2/beta2 (P12390 whole entry): as the sequence (P12390 whole entry) above
Compound,inhibition [1] [%],Activity [2],Ki [3] [nM],Ki [4] [nM],inhibition [5] [%],inhibition [6] [%],inhibition [7] [%],inhibition [8] [%],inhibition [9] [%],inhibition [10] [%],Activity [11],inhibition [12] [%],inhibition [13] [%],Ki [14] [nM],inhibition (INH) [15],inhibition [16] [%],inhibition (INH) (Cytochrome P450 2D6),inhibition [17] [%]
COCC[C@H]1C[C@@H]1c1cncc(OC[C@@H]2CCN2)c1,26.2,inactive,0.1,2.4,-4.2,-1.1,8.6,13.4,58.7,7.2,inactive,-1.8,3,0.1,<= 25%,9.7,<= 25%,19.1
OCC[C@H]1C[C@@H]1c1cncc(OC[C@@H]2CCN2)c1,18.4,inactive,0.1,3,0.8,-4.4,-4.5,6.7,0.5,3.7,inactive,-7.4,-4.5,0.1,<= 25%,-5.3,<= 25%,25.6
CNC(=O)OCC[C@H]1C[C@@H]1c1cncc(OC[C@@H]2CCN2)c1,14.6,inactive,0.3,9.8,-4.4,-8.7,14.1,-8.2,3.9,19.1,inactive,0.7,22.1,0.6,<= 25%,15.5,<= 25%,-1.5

# Source: ChEMBL document CHEMBL2021777 (J Med Chem, 2012)
